Experimental findings from ChEMBL document CHEMBL5108029, “SILAC-based chemoproteomics reveals a neoligan analogue as an anti-inflammatory agent targeting IRGM to ameliorate cytokine storm” (Eur J Med Chem, 2022) are described below.

Each structure is given as a SMILES string. Active and inactive are the calls of the source. The calls are words filed in the database; no cut-off is given here.

For series [1], the system named is RAW264.7. Nature of the series: Anti-inflammatory activity against LPS-stimulated mouse RAW264.7 cells assessed as reduction in TNF-alpha expression of M1 macrophages at 100 to 500 nM incubated for 48 hrs in presence of LPS by flow cytometry. It counts as functional, cell-based. The note with it: dose 100-500 nM. The procedure, abridged: (§1)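 RAW 264.7 cells in DMEM with 10% heat-inactivated FBS at 37 °C, 5% CO2, subcultured at 70–80% confluence. Seeded at 1 × 10^6 cells/mL in medium with 1 μg/mL LPS, with compound at final 100 nM or 500 nM. After 48 h, M1 differentiation and TNF-α are read by flow cytometry.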
In general terms: A flow cytometer gives signals particle by particle.

For series [2], the system named is CD4+ve Th. Nature of the series: Cytotoxicity against C57BL/6 mouse CD4+ T-lymphocytes at 500 nM measured upto 48 hrs. The class given is toxicity, cell-based. The note with it: 0.5 µM.
The subject of series [3] is CD4+ve Th. Nature of the series: Inhibition of cytokine storm in ConA/1L-12-stimulated C57BL/6 mouse CD4+ T-lymphocytes assessed as reduction in Th2 cell differentiation by measuring proportion of CD4+IL4-positive cells at 500 nM incubated for 48 hrs by flow cytometry (reference value: 67.6%). More on the design: scale not given: the % may be the effect or the level left. The class given is functional. Put shortly:
(§2)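 Splenocytes from C57BL/6 mice after erythrocyte lysis, filtration and counting. Cultured in complete medium with ConA and IL-2 under Th1, Th2 or Th17 differentiation conditions with compound for 48 h. Then PMA, ionomycin and GolgiStop (1:1000) for 4 h. CD4 and intracellular cytokines stained and read by flow cytometry.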

Series [4] deals with CD4+ve Th. Nature of the series: Inhibition of cytokine storm in ConA/1L-12-stimulated C57BL/6 mouse CD4+ T-lymphocytes assessed as reduction in Th1 cell differentiation by measuring proportion of CD4+IFNgamma-negative cells at 500 nM incubated for 48 hrs by flow cytometry (reference value: 31%). It counts as functional. More on the design: scale not given: the % may be the effect or the level left. The procedure, abridged: as §2

Series [5] deals with CD4+ve Th. Nature of the series: Inhibition of cytokine storm in ConA/1L-12-stimulated C57BL/6 mouse CD4+ T-lymphocytes assessed as reduction in Th2 cell differentiation by measuring proportion of CD4+IL4-negative cells at 500 nM incubated for 48 hrs by flow cytometry (reference value: 32.4%). Also on record: scale not given: the % may be the effect or the level left. It counts as functional. The procedure, abridged:
as §2

For series [6], the system named is CD4+ve Th. As to the kind of experiment: Inhibition of cytokine storm in ConA/1L-12-stimulated C57BL/6 mouse CD4+ T-lymphocytes assessed as reduction in Th17 cell differentiation by measuring proportion of CD4+IL17A-positive cells at 500 nM incubated for 48 hrs by flow cytometry (reference value: 68.4%). Also on record: scale not given: the % may be the effect or the level left. It counts as functional. The procedure, abridged: as §2

In series [7] the test system is CD4+ve Th. Nature of the series: Inhibition of cytokine storm in ConA/1L-12-stimulated C57BL/6 mouse CD4+ T-lymphocytes assessed as reduction in Th1 cell differentiation by measuring proportion of CD4+IFNgamma-positive cells at 500 nM incubated for 48 hrs by flow cytometry (reference value: 69%). The class given is functional. Also on record: scale not given: the % may be the effect or the level left. Put shortly:
as §2

For series [8], the system named is CD4+ve Th. Nature of the series: Inhibition of cytokine storm in ConA/1L-12-stimulated C57BL/6 mouse CD4+ T-lymphocytes assessed as reduction in Th17 cell differentiation by measuring proportion of CD4+IL17A-negative cells at 500 nM incubated for 48 hrs by flow cytometry (reference value: 31.6%). It counts as functional. More on the design: scale not given: the % may be the effect or the level left. Put shortly:
as §2

Series [9] has as its system RAW264.7. Nature of the series: Anti-inflammatory activity against LPS-stimulated mouse RAW264.7 cells assessed as proportion of polarized M1 macrophages at 500 nM incubated for 48 hrs in presence of LPS by flow cytometry (reference value: 90.3%). It counts as functional. The procedure, abridged: as §1
Series [10] concerns RAW264.7. As to the kind of experiment: Anti-inflammatory activity against LPS-stimulated mouse RAW264.7 cells assessed as TNF-alpha expression of M1 macrophages at 100 nM incubated for 48 hrs in presence of LPS by flow cytometry (reference value: 82.1%). It counts as functional. Put shortly:
as §1

The test system of series [11] is RAW264.7. Nature of the series: Anti-inflammatory activity against LPS-stimulated mouse RAW264.7 cells assessed as proportion of polarized M1 macrophages at 100 nM incubated for 48 hrs in presence of LPS by flow cytometry (reference value: 90.3%). The class given is functional. Put shortly:
as §1

The subject of series [12] is RAW264.7. As to the kind of experiment: Anti-inflammatory activity against LPS-stimulated mouse RAW264.7 cells assessed as TNF-alpha expression of M1 macrophages at 500 nM incubated for 48 hrs in presence of LPS by flow cytometry (reference value: 82.1%). It counts as functional. The procedure, abridged: as §1

Turning to `C[C@]12CCC(=O)C=C1CC[C@@H]1[C@@H]2[C@@H](O)C[C@@]2(C)[C@H]1CC[C@]2(O)C(=O)CO`, in the series with RAW264.7 [1], the result was Active.

Consider `C=CCC1=C[C@]2(OC)C(=CC1=O)O[C@H](c1ccc(OC)c(OC)c1)[C@H]2C`, for which the Activity entry is listed as “Non-Toxic” with CD4+ve Th [2]; 14.3% in the series on CD4+ve Th [3]; 75.7% in the series with CD4+ve Th [4]; 85.7% with CD4+ve Th [5]; 21.4% with CD4+ve Th [6]; 24.3% in the series on CD4+ve Th [7]. Also, the Activity in the series on CD4+ve Th [8] amounted to 78.6%. In addition, the result with RAW264.7 [1] was Active.

Take `C#CCCC1(CCOc2cc3c(cc2CC=C)[C@H](C)[C@@H](c2ccc(OC)c(OC)c2)O3)N=N1`: the Activity with RAW264.7 [9] was determined as 82.6%; with RAW264.7 [10] it was 28.9%; in the series with RAW264.7 [11] it was 81.8%; in the series with RAW264.7 [12], 26.6%.
